Screens (PubChem)
bCat KO growth: beta-catenin-lacking colon tumor cell growth suppression. HCT116 beta-catenin knockout viability, CellTiter-Glo, 60 h; hits give low values. viability, % at 10 µM. 140,000 compounds, 1.5% hits;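 active means viability at or under a set limit, the compound median less 4 SD, cut at about 6% in these data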
PTEN del growth: PTEN-deleted cell growth suppression. HCT116 PTEN-null viability, CellTiter-Glo, 60 h; hits give low values. viability, % at 10 µM. 140,000 compounds, 1.2% hits. AID 827;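 active means viability at or below a set limit, 4 SD under the median of all tested compounds, cut at about 3.7% in these data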;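 further: PTEN knockout HCT116 line with beta catenin targeted HCT116 as companion control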
H69AR growth 86K: growth inhibitors of human H69AR lung tumor cells. H69AR lung tumor viability, ATP luminescence, 72 h; hits give low values. viability, % at 10 µM. 85,000 compounds, 6% hits;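 active means viability at or below 40%; inactive means viability above 40%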;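 further: multidrug resistant small cell line overexpressing MRP-1 efflux transporter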
HUVEC inhibit: human endothelial cell proliferation inhibition; HUVEC proliferation, CellTiter-Glo luminescence, 72 h; hits give low values; viability, % at 10 µM (by protocol); 86,000 compounds, 1.1% hits; AID 648;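 active means viability at or below 30%; inactive means viability above 30%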
Fibroblast inh: blocks proliferation of human lung fibroblasts. LL 47 human lung fibroblast viability, ATP luminescence; hits give low values. viability, % at 10 µM. 85,000 compounds, 1.1% hits. AID 719;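 active means viability at or below 50% in the single dose screen; inactive means viability above 50%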;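 further: compound exposure lasted 72 h before the ATP readout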
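Test system: LL 47 human lung fibroblasts / Quantity: 1,150 cells in each well / Medium: IMEM growth medium with 15% fetal bovine serum / Incubation: 72 h compound exposure at 37 °C after overnight plating / Detection: CellTiter-Glo luminescence measuring cellular ATP / Read-out: % viability versus median cells-only luminescence / Benchmarks: cell-only wells, no compound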
Hits are given with their value; . = inactive; / = not tested or not shown. Only a selection was taken, and hits are over-represented in it overall.

SMILES	bCat KO growth	PTEN del growth	H69AR growth 86K	HUVEC inhibit	Fibroblast inh
CCc1cccc2c1NC(=O)C21N2CCCC2C(C(=O)c2ccc3ccccc3c2)C12C(=O)Nc1ccccc12 (stereo not drawn)	.	.	/	/	/
CCOc1ccc(-c2nc(N)ncc2-c2ccc(OC)cc2)c(O)c1	.	.	/	/	/
Cc1cc(C)cc(OCC(=O)N2N=C(C(F)(F)F)CC2(O)C(C)(C)C)c1 (stereo not drawn)	.	.	34	.	.
COc1cc(NC(=O)C/C(C)=N/NC(=O)C(OC)c2ccccc2)c(OC)cc1Cl (stereo not drawn)	.	.	/	/	/
Cc1cccc(C)c1NC(=O)CSc1nnc(Cn2nnc(-c3ccccc3)n2)n1-c1ccccc1	.	.	/	.	.
COc1ccc(OC)c(/C(O)=C/C(=O)C(=O)Nc2cc(C)ccc2OC)c1	.	.	.	.	.
CSc1nc(C)cc(SCC(=O)N/N=C/c2ccccc2)n1	.	.	/	/	/
Cc1ccc(C2Oc3ccccc3C3=C2C(c2cccs2)n2ncnc2N3)cc1 (stereo not drawn)	.	.	18	.	44
CC(C)(C)NC(=O)C(c1c[nH]c2ccccc12)N(C(=O)Cn1nnc(-c2ccc(F)cc2)n1)c1cccc(O)c1 (stereo not drawn)	.	.	/	/	/
CSc1nc2c(c(-c3ccc(O)cc3)c1C#N)CCC2	.	.	26	.	.
COc1cccc(NC(=S)NCc2cccs2)c1	.	.	/	/	/
COc1cc(CNc2ccc3[nH]c(=O)[nH]c3c2)cc(Br)c1OCC(=O)NC(C)(C)C	.	.	9.9	.	.
CCOC(=O)c1c(CSc2nc(C)cc(C)c2C#N)n(C)c2cc(Br)c(OC(C)=O)cc12	.	.	/	/	/
Cn1cnc([N+](=O)[O-])c1S(=O)(=O)c1cccc(Cl)c1	1.2	0.9	/	/	/
C=CCNC(=S)N/N=C(\C)c1ccccn1	.	.	20	19	9.2
O=S(=O)(c1ccc2c(c1)OCCO2)N1CCC(n2cnc3cc(F)ccc32)CC1	.	.	.	.	.
CCN(CC)S(=O)(=O)c1ccc(N/N=C/c2cc(OC)c(OC)cc2OC)nc1	.	.	/	/	/
O=C(NCC1CCCO1)C1CCN(S(=O)(=O)Cc2ccccc2)CC1 (stereo not drawn)	.	.	.	.	.
O=C(O)c1cc(-c2ccc3c(c2)OCO3)nc2ccccc12	.	.	.	.	.
C[n+]1ccn(CC(=O)c2ccc(Cl)cc2)c1	.	.	/	/	/
Cc1c(C#N)c(N=CN(C)C)c(C(=O)c2ccccc2)n1-c1ccc(Br)cc1	.	.	20	.	.
CCC(C)(C)n1nnnc1C(c1ccc(O)c(OC)c1)N1CCc2ccccc2C1 (stereo not drawn)	.	.	34	.	.
COc1ccc(C(N)=O)cc1N	.	.	/	/	/
C=CCOc1c(OC)cc(/C=N/Nc2cccc(C(=O)O)c2)c(Br)c1Br	.	.	/	/	/
Cc1[nH]nc2c1C(c1ccc(-c3ccccc3C#N)o1)C(C#N)=C(N)O2 (stereo not drawn)	.	.	1.6	.	.
SMILES	bCat KO growth	PTEN del growth	H69AR growth 86K	HUVEC inhibit	Fibroblast inh
O=C(Oc1ccc(NC2=C(Cl)C(=O)c3ccccc3C2=O)cc1)c1ccc([N+](=O)[O-])cc1	0.9	1.1	/	/	/
CCOc1cc(/C=C\c2[nH]c(=O)[nH]c(=O)c2[N+](=O)[O-])ccc1OC(C)CC (stereo not drawn)	.	.	.	15.3	.
Cc1c(C(=O)C(=O)N2CCCc3ccccc32)c2ccccc2n1C	.	.	/	/	/
CCOC(=O)c1ccc(N=c2sc(C(=O)OC)cc(=O)n2-c2ccc(C(=O)OCC)cc2)cc1	3.3	.	/	/	/
CS(=O)(=O)N(CC(=O)Nc1ccccc1C(=O)NCc1ccco1)c1ccc2c(c1)OCCO2	.	.	26	.	.
O=C(Nc1ccc2oc(-c3ccccc3)nc2c1)c1cccs1	.	.	38.5	.	.
Cc1cccc(NC(NC(=O)c2ccccc2[N+](=O)[O-])C(Cl)(Cl)Cl)c1 (stereo not drawn)	.	.	/	/	/
CCNC1=C(Cl)C(=O)c2ccccc2C1=O	.	.	.	.	.
N#Cc1c(N)nc(SCC(=O)C23CC4CC(CC(C4)C2)C3)c(C#N)c1-c1ccc(Cl)cc1	.	.	16	.	.
CCOC(=O)c1cc([N+](=O)[O-])c([N+](=O)[O-])cc1NC(C)=O	.	.	/	/	/
COc1ccc(-c2cc(=O)n(-c3nc4ccccc4[nH]3)[nH]2)cc1	.	.	40	10	.
Cc1cc(NCCCn2ccnc2)n2ncc(-c3ccccc3)c2n1	.	.	27	.	.
O=C(/C=C/c1c(Cl)cccc1Cl)n1cccn1	.	.	26	.	.
O=C(CSCC(=O)N1CCCCC1)Nc1nc(-c2ccccc2)c(-c2ccccc2)s1	.	.	/	/	/
COC(=O)c1ccc(C(=O)OC)c(NS(C)(=O)=O)c1	.	.	1.4	.	.
C=CCn1c(SCC(N)=O)nnc1-c1ccccc1O	.	.	.	.	.
CCOc1cc(C(=O)Nc2ccc(NC(C)=O)cc2)ccc1OCC(=O)N1CCCCC1	.	.	/	/	/
O=C(Nc1ccccc1Cl)NC1(C(=O)N2CCCCC2)CCCCC1	.	.	.	.	.
CCOc1ccc(CC(=O)Nc2c(C(=O)Nc3ccccc3)oc3ccccc23)cc1OCC	.	.	35	.	.
CCN(CC)c1ccc2c(Cl)c(Br)c(=O)oc2c1	.	.	11.9	.	33.9
O=C(CCN1CCOCC1)c1ccc2c(c1)OCCO2	.	.	3.3	.	.
O=C(Nc1ccc([N+](=O)[O-])cc1)c1nc[nH]c1C(=O)NC1CCCCC1	2.8	1.2	/	/	/
CCc1ccc(OCC(=O)Nc2ccc(S(=O)(=O)N3CCCC3)cc2)c(Br)c1	.	.	30	.	.
CCc1nc(SCC(=O)Nc2ccc3c(c2)OCCO3)c2oc3ccccc3c2n1	.	.	0.9	19.6	.
CC(C)CC(NC(=O)OC(C)(C)C)C(=O)NC(C(=O)NC(C)C(N)=O)C(C)C (stereo not drawn)	.	.	.	.	.
SMILES	bCat KO growth	PTEN del growth	H69AR growth 86K	HUVEC inhibit	Fibroblast inh
COc1ccc(C2=CC(c3ccc(C)cc3)n3nnnc3N2)cc1 (stereo not drawn)	.	.	.	.	.
Cn1c(CCN2CCN(c3ccc(F)cc3)CC2)nc2cc(NC(=O)c3ccco3)ccc21	.	.	.	.	.
O=C(CNC(=O)c1ccccc1)N/N=C/c1ccc([N+](=O)[O-])o1	.	.	/	/	/
N#Cc1cc2c(nc1SCC(=O)Nc1nccs1)CCCCC2	.	.	.	.	.
CCOc1cccc(C(=O)Nc2ccc(N(CC)CC)cc2)c1	.	.	20	.	.
Cc1ccc(NC(=S)N/N=C/c2ccc([N+](=O)[O-])s2)cc1	1.6	1.8	/	/	/
O=C(NCc1ccco1)c1cc2n(n1)C(C(F)(F)F)CC(c1ccc(Br)cc1)N2 (stereo not drawn)	.	.	.	.	.
CC1=C/C(=N\Nc2ccccc2[N+](=O)[O-])CC(C)(C)C1	.	.	/	/	/
CC(C)(C)c1ccc(S(=O)(=O)Nc2cccc(C3OCCCO3)c2)cc1	.	.	/	/	/
CC(C(=O)NC(=O)NCc1ccccc1)N1C(=O)c2ccccc2C1=O (stereo not drawn)	0.9	0.9	.	.	.
Cc1ccc2nc(NC(=O)c3ccc(-c4nc5ccccc5s4)s3)sc2c1	4.7	2.5	/	/	/
